Data from ChEMBL document CHEMBL4385601, “Anti-Zika Activity of a Library of Synthetic Carbohydrate Receptors” (J Med Chem, 2019).
pIC50: −log10 of the molar value. Calls of active or inactive are those of the source. No cut-off for these calls is given here.

Columns and labels:
Vero [1] = assay: Inhibition of envelope glycoprotein N154Q mutant in Zika virus infected in African green monkey Vero cells assessed as reduction in viral infection up to 200 uM pretreated for 30 mins followed by viral infection and measured 72 hrs post-infection; format: cell-based
Summary of the method: (§1)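 N154Q reporter particles were made by transfecting 293T cells 1:1 with C-prME-N154Q and subgenomic WNV GFP replicon plasmids, harvested at 48 h. Vero cells were pretreated with compound for 30 min at room temperature, then infected with wild-type or N154Q particles. GFP+ cells per well were counted from whole-well images at 72 h; mean ±SD of triplicate wells.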

Zika virus [2] = assay: Antiviral activity against Zika virus harboring subgenomic GFP replicon infected in African green monkey Vero cells assessed as reduction in viral infection treated 4 hrs post-infection and measured 72 hrs post-infection; format: functional, organism-based
Summary of the method: (§2)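 Vero cells were infected with a predetermined dose of ZIKV GFP reporter virus particles. Compound was added 4 h or 24 h after infection. Plates were fixed 72 h post-infection and GFP+ cells per well counted by whole-well imaging.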

Zika virus [3] = assay: Antiviral activity against Zika virus PRVABC-59 infected in African green monkey Vero cells assessed as reduction in viral infection at 200 uM pretreated for 30 mins followed by viral infection and measured by DAPI staining-based fluorescence microscopic method; format: functional, organism-based
Summary of the method: (§3)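 Vero cells at 7,500/well were pretreated with compound for 30 min at room temperature. They were then infected with PRVABC59 at a titration-set dose giving ~2000-3000 infected cells/well. Cells were fixed and stained with 4G2 anti-envelope antibody plus Alexa 488 secondary. Whole wells were imaged and positive cells counted, in triplicate wells, with the experiment repeated. Microscopy images were taken with DAPI nuclear counterstain.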

[4] = Cytotoxicity against African green monkey Vero cells assessed as reduction in cell viability measured after 72 hrs by Celltiter-Glo luminescence assay; format: cell-based; settings: chlorocebus sabaeus, read-out: TC50
Summary of the method: (§4)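 Vero or HeLa cells at 5,000/well were exposed to compound in duplicate for 72 h at 37 °C. Viability was read as cellular ATP by CellTiter-Glo luminescence and normalised to DMSO-treated cells as 100%. TC50 came from 4-parameter sigmoidal logistic fits.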

Zika virus [5] = assay: Antiviral activity against Zika virus harboring subgenomic GFP replicon infected in African green monkey Vero cells assessed as reduction in viral infection preincubated for 30 mins followed by viral infection and measured after 72 hrs; format: functional, organism-based; settings: for pIC50: Zika virus, Vero, read-out: IC50
Summary of the method: (§5)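 Vero or HeLa cells (DMEM, 10% FBS) at 5,000/well were pretreated 30 min at room temperature; compound came from 10 mM DMSO stock diluted in medium. Cells were infected with reporter particles (ZIKV C-prM-E carrying a WNV GFP replicon) at a dose giving up to 1000 GFP+ cells/well. After 72 h at 37 °C, whole-well GFP+ counts were normalised to DMSO-treated infected cells. Wells were run in duplicate/triplicate, three experiments; IC50 taken from curve fits.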

Zika virus [6] = assay: Antiviral activity against Zika virus harboring subgenomic GFP replicon infected in African green monkey Vero cells assessed as reduction in viral infection treated 24 hrs post-infection and measured 72 hrs post-infection; format: functional, organism-based; summary of the method: as §2
Zika virus [7] = assay: Antiviral activity against Zika virus PRVABC-59 infected in African green monkey Vero cells assessed as reduction in viral infection up to 200 uM pretreated for 30 mins followed by viral infection and measured by 4G2 antibody based assay; format: functional, organism-based; summary of the method: as §3
[8] = Binding affinity to alpha mannose in CD2Cl2 by NMR analysis
[9] = Cytotoxicity against human HeLa cells assessed as reduction in cell viability measured after 72 hrs by Celltiter-Glo luminescence assay; format: cell-based; settings: read-out: TC50; summary of the method: as §4
Zika virus [10] = assay: Antiviral activity against Zika virus harboring subgenomic GFP replicon infected in human HeLa cells assessed as reduction in viral infection preincubated for 30 mins followed by viral infection and measured after 72 hrs; format: functional, organism-based; summary of the method: as §5
[11] = Binding affinity to beta mannose in CD2Cl2 by NMR analysis
Zika virus [12] = assay: Antiviral activity against Zika virus harboring subgenomic GFP replicon infected in African green monkey Vero cells assessed as reduction in viral infection at 100 uM preincubated for 30 mins followed by viral infection and measured after 72 hrs; format: functional, organism-based
Vero [13] = assay: Inhibition of envelope glycoprotein N154Q mutant in Zika virus infected in African green monkey Vero cells assessed as reduction in viral infection up to 8 uM pretreated for 30 mins followed by viral infection and measured 72 hrs post-infection; format: cell-based; summary of the method: as §1
Zika virus [14] = assay: Antiviral activity against Zika virus PRVABC-59 infected in African green monkey Vero cells assessed as reduction in viral infection up to 8 uM pretreated for 30 mins followed by viral infection and measured by 4G2 antibody based assay; format: functional, organism-based; summary of the method: as §3
[15] = Therapeutic index, ratio of TC50 for African green monkey Vero cells to IC50 for Zika virus harboring subgenomic GFP replicon infected in African green monkey Vero cells; format: toxicity; settings: read-out: TI
Zika virus [16] = assay: Antiviral activity against Zika virus PRVABC-59 infected in African green monkey Vero cells assessed as reduction in viral infection at 8 uM pretreated for 30 mins followed by viral infection and measured by DAPI staining-based fluorescence microscopic method; format: functional, organism-based; summary of the method: as §3

Row | SMILES | Activity (Zika virus [2]) | CC50 at 72 h [4] | pIC50 (Zika virus [5]) | Activity (Zika virus [6]) | Ka [8] | CC50 at 72 h [9] | pIC50 (Zika virus [10]) | Ka [11] | Activity (Zika virus [12]) | further results
1 | Cc1ccc(C(=O)Nc2ccc(S(=O)(=O)O)c3cc(S(=O)(=O)O)cc(S(=O)(=O)O)c23)cc1NC(=O)c1cccc(NC(=O)Nc2cccc(C(=O)Nc3cc(C(=O)Nc4ccc(S(=O)(=O)O)c5cc(S(=O)(=O)O)cc(S(=O)(=O)O)c45)ccc3C)c2)c1 [SURAMIN] | inactive | > 200 µM | 4.36 | inactive | – | – | – | – | – | inhibition (Vero [1]): Active; Activity (Zika virus [3]): Active; Activity (Zika virus [5]): Dose-dependent effect; Activity (Zika virus [7]): Active
2 | c1csc(CNCc2cc(CNCc3cccs3)cc(-c3cc(CNCc4cccs4)cc(CNCc4cccs4)c3)c2)c1 | inactive | 4.12 µM | 5.88 | inactive | 1.4 ×10² /M | 2470 nM | 6.25 | inactive | Active | –
3 | c1coc(CNCc2cc(CNCc3ccco3)cc(-c3cc(CNCc4ccco4)cc(Cn4cc(COCCOCCOCCOCc5cn(Cc6cc(CNCc7ccco7)cc(-c7cc(CNCc8ccco8)cc(CNCc8ccco8)c7)c6)nn5)nn4)c3)c2)c1 | – | 51.5 µM | 4.91 | – | – | 2220 nM | 5.86 | – | Active | –
4 | O=C(NCc1cc(CNC(=O)c2ccco2)cc(-c2cc(CNC(=O)c3ccco3)cc(CNC(=O)c3ccco3)c2)c1)c1ccco1 | – | – | – | – | – | – | – | – | Active | IC50 (Zika virus [5]; vero): Nd(Insoluble)
5 | Cn1ccnc1CNCc1cc(CNCc2nccn2C)cc(-c2cc(CNCc3nccn3C)cc(CNCc3nccn3C)c2)c1 | – | – | < 4.00 | – | 4.4 ×10³ /M | – | – | 5.9 ×10² /M | Active | –
6 | O=C(NCc1cc(CNC(=O)c2cccs2)cc(-c2cc(CNC(=O)c3cccs3)cc(CNC(=O)c3cccs3)c2)c1)c1cccs1 | – | – | < 4.00 | – | – | – | – | – | Active | –
7 | C(=N\Cc1cc(C/N=C/c2ccco2)cc(-c2cc(C/N=C/c3ccco3)cc(C/N=C/c3ccco3)c2)c1)/c1ccco1 | – | – | < 4.00 | – | 2 ×10² /M | – | – | 3.7 ×10¹ /M | Active | –
8 | C(=N\Cc1cc(C/N=C/c2cccs2)cc(-c2cc(C/N=C/c3cccs3)cc(C/N=C/c3cccs3)c2)c1)/c1cccs1 | – | – | < 4.00 | – | inactive | – | – | inactive | Active | –
9 | NCc1cc(CN)cc(-c2cc(CN)cc(CN)c2)c1 | – | – | < 4.00 | – | – | – | – | – | Active | –
10 | C(=N\Cc1cc(C/N=C/c2ccc[nH]2)cc(-c2cc(C/N=C/c3ccc[nH]3)cc(C/N=C/c3ccc[nH]3)c2)c1)/c1ccc[nH]1 | inactive | 46.1 µM | 5.87 | inactive | 3 ×10³ /M | 17600 nM | 5.51 | 2.4 ×10³ /M | Active | –
11 | c1coc(CNCc2cc(CNCc3ccco3)cc(-c3cc(CNCc4ccco4)cc(CNCc4ccco4)c3)c2)c1 | inactive | 5.43 µM | 5.95 | inactive | 1.1 ×10² /M | 2510 nM | 6.46 | 5.4 ×10¹ /M | Active | –
12 | c1c[nH]c(CNCc2cc(CNCc3ccc[nH]3)cc(-c3cc(CNCc4ccc[nH]4)cc(CNCc4ccc[nH]4)c3)c2)c1 | inactive | 34.1 µM | 6.44 | inactive | 1.4 ×10³ /M | 2430 nM | 6.35 | 3.6 ×10⁴ /M | Active | –
13 | c1c[nH]c(CNCc2cc(CNCc3ccc[nH]3)cc(-c3cc(CNCc4ccc[nH]4)cc(Cn4cc(COCCOCCOCCOCc5cn(Cc6cc(CNCc7ccc[nH]7)cc(-c7cc(CNCc8ccc[nH]8)cc(CNCc8ccc[nH]8)c7)c6)nn5)nn4)c3)c2)c1 | inactive | 36.2 µM | 6.80 | inactive | 2.6 ×10³ /M | 2480 nM | 6.62 | 1.7 ×10³ /M | Active | inhibition (Vero [13]): Active; Activity (Zika virus [14]): Active; selectivity ratio [15]: > 220; Activity (Zika virus [16]): Active
